The list is not random: actives were taken first. Their share in the collection is about 1.9%.
M4 ag: CHRM4 agonism in calcium assay; CHO-K1 hM4/Gqi5, Fluo-8 calcium fluorescence; vehicle 0%, full acetylcholine response 100%; actives 0.14% (n = 360,000); activation, % at 3 µM; AID 624127; P08173;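 active means activation above the run mean over all test wells plus 3 SD, cut at about 32% in these data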;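 further: peak over basal fluorescence ratio per well then scaled between controls; 0% = DMSO wells and 100% = acetylcholine at EC100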
Target sequence (P08173 whole entry, looked up): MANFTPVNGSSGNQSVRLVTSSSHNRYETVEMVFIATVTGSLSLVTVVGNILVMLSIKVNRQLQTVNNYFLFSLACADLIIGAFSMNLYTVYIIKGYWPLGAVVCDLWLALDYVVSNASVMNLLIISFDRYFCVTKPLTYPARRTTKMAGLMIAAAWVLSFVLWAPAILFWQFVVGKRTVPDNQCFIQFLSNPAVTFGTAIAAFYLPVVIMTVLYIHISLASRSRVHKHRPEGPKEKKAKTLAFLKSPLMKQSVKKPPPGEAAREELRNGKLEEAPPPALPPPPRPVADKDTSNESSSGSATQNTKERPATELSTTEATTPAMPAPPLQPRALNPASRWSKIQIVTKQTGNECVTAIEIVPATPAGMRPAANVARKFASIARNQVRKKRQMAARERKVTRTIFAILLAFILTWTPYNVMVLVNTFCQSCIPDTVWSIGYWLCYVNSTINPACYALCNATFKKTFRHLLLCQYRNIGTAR
M4 antag: CHRM4 antagonism in calcium assay; P08173; CHO-hM4 cells, ACh EC80, Fluo-8 calcium fluorescence; inhibition, % at 3 µM; actives 0.73% (n = 360,000);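 active means inhibition above its plate's cutoff, the mean inhibition of sample wells plus 3 SD, cut at about 27% in these data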;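 further: 0% = acetylcholine EC80 with DMSO and 100% = DMSO without agonist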
CHRM5 PAM: positive allosteric modulators of human muscarinic M5 receptor. P08912. CHO-K1 hM5, Fluo-8 calcium, ACh EC20 PAM; 0% = ACh EC20, 100% = ACh EC100. activation, % at 3 µM. actives 0.3% (n = 360,000);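 active means activation above the run cutoff, the mean activation of all test compounds plus 3 SD, cut at about 18% in these data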
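Measured by: Fluo-8 calcium fluorescence; material: human M5 receptor in CHO-K1 cells; schedule: Post-acetylcholine fluorescence recording 140 s; benchmarks: low control EC20 acetylcholine (0%), high control EC100 acetylcholine (100%); read-out: Max/basal fluorescence ratio as % of EC20–EC100 ACh window; compound: single dose, 3 µM nominal final test concentration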
CHRM5 agonist: CHRM5 agonism in calcium assay | CHO-K1 hM5 cells, Fluo-8 calcium fluorescence; 0% DMSO wells, 100% maximal acetylcholine response | activation, % at 3 µM | actives 0.19% (n = 360,000);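 active means activation above the run's mean over test compounds plus 3 SD, cut at about 23% in these data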;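 further: signal is peak over basal fluorescence ratio across the kinetic read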
CHRM5 antagonist: blocks acetylcholine activation of human M5 receptor; P08912; CHO-hM5 cells, Fluo-8 calcium fluorescence, ACh EC80; inhibition, % at 3 µM; actives 0.59% (n = 360,000);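 active means inhibition above a per-plate cutoff, the mean of that plate's test compounds plus 3 SD, cut at about 27% in these data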;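 further: 0% = acetylcholine EC80 with DMSO and 100% = DMSO without agonist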
CHRM4 PAM: potentiates acetylcholine response at human M4 receptor. activation, % at 3 µM. actives 0.4% (n = 360,000). CHO-K1 hM4/Gqi5, Fluo-8 calcium fluorescence, ACh EC20; 0% = ACh EC20, 100% = maximal ACh. P08173. AID 624126;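 active means activation above its plate's cutoff, the mean activation of sample wells plus 3 SD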
* = called active by the depositor.

How did Cn1c(=O)[nH]c(=O)c2c1nc(Br)n2CCCO do in these assays?
M4 ag: 0.9; M4 antag: 5.2; CHRM5 PAM: 21.6*; CHRM5 agonist: 2.4; CHRM5 antagonist: -17.8; CHRM4 PAM: 19.4

How did COC(=O)C1CCN(c2cc(Cl)nc(N)n2)CC1 do in these assays?
M4 ag: 0.2; M4 antag: -9.8; CHRM5 PAM: -3.9; CHRM5 agonist: 0.9; CHRM5 antagonist: 5.5; CHRM4 PAM: -0.6

How did CCn1nnnc1SCC(=O)NCc1cccs1 do in these assays?
M4 ag: 0.2; M4 antag: 3.1; CHRM5 PAM: 18.3*; CHRM5 agonist: -5.0; CHRM5 antagonist: -2.9; CHRM4 PAM: 0.3

Results for Cc1oc2ccc(OCc3ccc(Br)cc3)cc2c1C(=O)O ?
M4 ag: 0.7; M4 antag: -3.2; CHRM5 PAM: 7.5; CHRM5 agonist: -2.7; CHRM5 antagonist: 3.0; CHRM4 PAM: 3.3

Results for CN(C)CC/C=C1\c2ccc(F)cc2Sc2cc(F)c(Cl)cc21 ?
M4 ag: 14.4; M4 antag: 98.8*; CHRM5 PAM: -31.7; CHRM5 agonist: -17.8; CHRM5 antagonist: 99.0*; CHRM4 PAM: -17.6

How did CCCc1cc(=O)n2[nH]c(NCc3c(Cl)cccc3Cl)nc2n1 do in these assays?
M4 ag: -0.4; M4 antag: 14.2; CHRM5 PAM: 2.7; CHRM5 agonist: -7.7; CHRM5 antagonist: -2.0; CHRM4 PAM: -0.8

What do the screens show for `Cc1nn(CC(=O)Nc2nccs2)c(C)c1[N+](=O)[O-]`?
M4 ag: -0.1; M4 antag: 3.8; CHRM5 PAM: -1.5; CHRM5 agonist: 1.6; CHRM5 antagonist: 7.8; CHRM4 PAM: 1.5

Results for CCN(CC)CCOCCn1c(C)ccc1C ?
M4 ag: 0.1; M4 antag: 2.0; CHRM5 PAM: 2.0; CHRM5 agonist: -4.2; CHRM5 antagonist: 1.9; CHRM4 PAM: -2.9

Results for Cc1ccccc1NC(=O)Nc1nc(CN)cs1 ?
M4 ag: 1.1; M4 antag: -10.9; CHRM5 PAM: 0.6; CHRM5 agonist: -1.0; CHRM5 antagonist: -4.2; CHRM4 PAM: 4.9

How did COc1cc(/C=N/NC(=O)c2nnn(-c3nonc3N)c2C)ccc1OCc1ccc(Cl)cc1 do in these assays?
M4 ag: 1.0; M4 antag: -3.1; CHRM5 PAM: 1.2; CHRM5 agonist: 0.4; CHRM5 antagonist: -6.7; CHRM4 PAM: 7.3

What do the screens show for `O=C(OCCN1CCOCC1)c1ccc(Cl)cc1Cl`?
M4 ag: 1.0; M4 antag: -8.1; CHRM5 PAM: 1.2; CHRM5 agonist: 2.9; CHRM5 antagonist: -5.7; CHRM4 PAM: 14.6*

Results for COC(=O)c1cc2c(ccn2-c2ccc(F)cc2)n1CC(C)C ?
M4 ag: 1.9; M4 antag: -15.9; CHRM5 PAM: 18.9*; CHRM5 agonist: 10.9; CHRM5 antagonist: -5.7; CHRM4 PAM: 16.6*

What do the screens show for `Cc1c(C(=O)NCCCN2CCCC2=O)oc2ccc(S(=O)(=O)N3CCOCC3)cc12`?
M4 ag: 1.8; M4 antag: 6.5; CHRM5 PAM: -1.0; CHRM5 agonist: -2.7; CHRM5 antagonist: 7.7; CHRM4 PAM: -2.8

Results for Cc1cc(Nc2ccccc2)nc(NCc2ccccc2)n1 ?
M4 ag: 12.8; M4 antag: 21.9; CHRM5 PAM: -14.4; CHRM5 agonist: 4.7; CHRM5 antagonist: 29.7*; CHRM4 PAM: -11.4

Results for CCOC(=O)C1=C(CC)Nc2ccccc2N/C1=N\S(=O)(=O)c1cc(Br)ccc1Br ?
M4 ag: 29.3; M4 antag: 14.9; CHRM5 PAM: -16.1; CHRM5 agonist: 2.1; CHRM5 antagonist: 64.7*; CHRM4 PAM: -17.2

Assay outcomes: PubChem BioAssay, The Scripps Research Institute Molecular Screening Center
